Converted amounts (≈) assume the structure as drawn. The source made the active and inactive calls. No cut-off for these calls is given here. Residues, ends and D or L forms follow the SMILES beside them.
Experiments:
Enterococcus faecalis [1] = test: Antimicrobial activity against Enterococcus faecalis NKH13 harboring pMG2200-like and pMG2201-like plasmids after 24 hrs by agar dilution method; format: functional; settings: NKH13, 24 h
Method in brief: (§1)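 Agar dilution MICs on clinical E. faecalis isolates. Overnight Mueller-Hinton broth culture diluted 100-fold; ~5 × 10^5 cells inoculated onto Mueller-Hinton medium holding a concentration series of each drug. Incubated at 37°C and read at 24 h. Testing and interpretation follow CLSI (NCCLS) standards, with E. faecium ATCC 9790 as control strain.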

Enterococcus faecalis [2] = test: Antimicrobial activity against Enterococcus faecalis NKH14 harboring pMG2200-like and pMG2201-like plasmids after 24 hrs by agar dilution method; format: functional; settings: NKH14, 24 h; method in brief: as §1
Enterococcus faecalis [3] = test: Antimicrobial activity against Enterococcus faecalis NKH7 harboring pMG2200-like plasmid after 24 hrs by agar dilution method; format: functional; settings: NKH7, 24 h; method in brief: as §1
Enterococcus faecalis [4] = test: Antimicrobial activity against Enterococcus faecalis NKH8 harboring pMG2200-like and pMG2201-like plasmids after 24 hrs by agar dilution method; format: functional; settings: NKH8, 24 h; method in brief: as §1
Enterococcus faecalis [5] = test: Antimicrobial activity against Enterococcus faecalis NKH2 harboring pMG2200-like and pMG2201-like plasmids after 24 hrs by agar dilution method; format: functional; settings: NKH2, 24 h; method in brief: as §1
Enterococcus faecalis [6] = test: Antimicrobial activity against Enterococcus faecalis NKH16 harboring pMG2200-like plasmid after 24 hrs by agar dilution method; format: functional; settings: NKH16, 24 h; method in brief: as §1
Enterococcus faecalis [7] = test: Antimicrobial activity against Enterococcus faecalis NKH1 harboring pMG2200-like plasmid after 24 hrs by agar dilution method; format: functional; settings: NKH1, 24 h; method in brief: as §1
Enterococcus faecalis [8] = test: Antimicrobial activity against Enterococcus faecalis NKH11 harboring pMG2200-like plasmid after 24 hrs by agar dilution method; format: functional; settings: NKH11, 24 h; method in brief: as §1
Enterococcus faecalis [9] = test: Antimicrobial activity against Enterococcus faecalis NKH4 harboring pMG2200-like and pMG2201-like plasmids after 24 hrs by agar dilution method; format: functional; settings: NKH4, 24 h; method in brief: as §1
Enterococcus faecalis [10] = test: Antimicrobial activity against Enterococcus faecalis NKH18 harboring pMG2200-like and pMG2201-like plasmids after 24 hrs by agar dilution method; format: functional; settings: NKH18, 24 h; method in brief: as §1
Enterococcus faecalis [11] = test: Antimicrobial activity against Enterococcus faecalis NKH10 harboring pMG2200-like and pMG2201-like plasmids after 24 hrs by agar dilution method; format: functional; settings: NKH10, 24 h; method in brief: as §1
Enterococcus faecalis [12] = test: Antimicrobial activity against Enterococcus faecalis NKH5 harboring pMG2200-like plasmid after 24 hrs by agar dilution method; format: functional; settings: NKH5, 24 h; method in brief: as §1
Enterococcus faecalis [13] = test: Antimicrobial activity against Enterococcus faecalis NKH15 harboring pMG2200-like and pMG2201-like plasmids after 24 hrs by agar dilution method; format: functional; settings: NKH15, 24 h; method in brief: as §1
Enterococcus faecalis [14] = test: Antimicrobial activity against Enterococcus faecalis NKH3 harboring pMG2200-like and pMG2201-like plasmids after 24 hrs by agar dilution method; format: functional; settings: NKH3, 24 h; method in brief: as §1
Enterococcus faecalis [15] = test: Antimicrobial activity against Enterococcus faecalis NKH12 harboring pMG2200-like and pMG2201-like plasmids after 24 hrs by agar dilution method; format: functional; settings: NKH12, 24 h; method in brief: as §1
Enterococcus faecalis [16] = test: Antimicrobial activity against Enterococcus faecalis NKH9 harboring pMG2200-like and pMG2201-like plasmids after 24 hrs by agar dilution method; format: functional; settings: NKH9, 24 h; method in brief: as §1
Enterococcus faecalis [17] = test: Antimicrobial activity against Enterococcus faecalis NKH17 harboring pMG2200-like plasmid after 24 hrs by agar dilution method; format: functional; settings: NKH17, 24 h; method in brief: as §1
Enterococcus faecalis [18] = test: Antimicrobial activity against Enterococcus faecalis NKH6 harboring pMG2200-like and pMG2201-like plasmids after 24 hrs by agar dilution method; format: functional; settings: NKH6, 24 h; method in brief: as §1
Enterococcus faecalis [19] = test: Induction of aggregation of Enterococcus faecalis JH2SS harboring pMG2200 at 100 ng/ml; format: functional, organism-based
Method in brief: (§2)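 Donor E. faecalis JH2SS carrying the plasmid, exposed 2 h to synthetic pheromone (cAD1, cPD1, cCF10, cOB1 or cAM373 at 100 ng/ml) or to FA2-2 culture filtrate. Aggregation (clumping) of cells scored visually afterwards. A short 10-min mating with FA2-2 followed induction.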

Enterococcus faecalis [20] = test: Induction of aggregation of Enterococcus faecalis JH2SS harboring pMG2201 at 100 ng/ml; format: functional, organism-based; method in brief: as §2
Enterococcus faecalis [21] = test: Induction of transfer of plasmid pMG2200 in Enterococcus faecalis JH2SS at 100 ng/ml; format: functional, organism-based
Method in brief: (§3)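 Donor E. faecalis JH2SS carrying pMG2200 and pAM714 was exposed for 2 h to a synthetic pheromone (cCF10 or cAD1, 100 ng/ml) to induce aggregation-mating. A short 10-min mating with recipient FA2-2 followed. Transfer frequency was scored as transconjugants per donor cell at the end of mating.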

Enterococcus faecalis [22] = test: Induction of transfer of plasmid pAM714 in Enterococcus faecalis JH2SS at 100 ng/ml; format: functional, organism-based; method in brief: as §3

Structure (SMILES)	MIC (Enterococcus faecalis [1])	MIC (Enterococcus faecalis [2])	MIC (Enterococcus faecalis [3])	MIC (Enterococcus faecalis [4])	MIC (Enterococcus faecalis [5])	MIC (Enterococcus faecalis [6])	MIC (Enterococcus faecalis [7])	MIC (Enterococcus faecalis [8])	MIC (Enterococcus faecalis [9])	MIC (Enterococcus faecalis [10])	MIC (Enterococcus faecalis [11])	MIC (Enterococcus faecalis [12])	MIC (Enterococcus faecalis [13])	MIC (Enterococcus faecalis [14])	MIC (Enterococcus faecalis [15])	MIC (Enterococcus faecalis [16])	MIC (Enterococcus faecalis [17])	MIC (Enterococcus faecalis [18])	further results
CC[C@H]1OC(=O)[C@H](C)[C@@H](O[C@H]2C[C@@](C)(OC)[C@@H](O)[C@H](C)O2)[C@H](C)[C@@H](O[C@@H]2O[C@H](C)C[C@H](N(C)C)[C@H]2O)[C@](C)(O)C[C@@H](C)C(=O)[C@H](C)[C@@H](O)[C@]1(C)O [ERYTHROMYCIN]	> 1020 µg/mL	> 1020 µg/mL	0.125 µg/mL (≈ 0.17 µM)	> 1020 µg/mL	> 1020 µg/mL	0.125 µg/mL (≈ 0.17 µM)	0.25 µg/mL (≈ 0.341 µM)	0.125 µg/mL (≈ 0.17 µM)	> 1020 µg/mL	> 1020 µg/mL	> 1020 µg/mL	0.125 µg/mL (≈ 0.17 µM)	> 1020 µg/mL	> 1020 µg/mL	> 1020 µg/mL	> 1020 µg/mL	0.125 µg/mL (≈ 0.17 µM)	> 1020 µg/mL	–
CN(C)[C@@H]1C(O)=C(C(N)=O)C(=O)[C@@]2(O)C(O)=C3C(=O)c4c(O)cccc4[C@@](C)(O)[C@H]3C[C@@H]12 [TETRACYCLINE]	64 µg/mL (≈ 144 µM)	64 µg/mL (≈ 144 µM)	64 µg/mL (≈ 144 µM)	64 µg/mL (≈ 144 µM)	64 µg/mL (≈ 144 µM)	32 µg/mL (≈ 72 µM)	64 µg/mL (≈ 144 µM)	64 µg/mL (≈ 144 µM)	32 µg/mL (≈ 72 µM)	32 µg/mL (≈ 72 µM)	64 µg/mL (≈ 144 µM)	64 µg/mL (≈ 144 µM)	32 µg/mL (≈ 72 µM)	32 µg/mL (≈ 72 µM)	64 µg/mL (≈ 144 µM)	64 µg/mL (≈ 144 µM)	32 µg/mL (≈ 72 µM)	64 µg/mL (≈ 144 µM)	–
O=C(O)c1cn(C2CC2)c2cc(N3CCNCC3)c(F)cc2c1=O [CIPROFLOXACIN]	64 µg/mL (≈ 193 µM)	64 µg/mL (≈ 193 µM)	64 µg/mL (≈ 193 µM)	64 µg/mL (≈ 193 µM)	64 µg/mL (≈ 193 µM)	64 µg/mL (≈ 193 µM)	64 µg/mL (≈ 193 µM)	64 µg/mL (≈ 193 µM)	64 µg/mL (≈ 193 µM)	64 µg/mL (≈ 193 µM)	64 µg/mL (≈ 193 µM)	64 µg/mL (≈ 193 µM)	64 µg/mL (≈ 193 µM)	64 µg/mL (≈ 193 µM)	64 µg/mL (≈ 193 µM)	64 µg/mL (≈ 193 µM)	64 µg/mL (≈ 193 µM)	64 µg/mL (≈ 193 µM)	–
CSCC[C@H](NC(=O)[C@@H](NC(=O)[C@H](CC(C)C)NC(=O)[C@@H](N)Cc1ccccc1)C(C)C)C(=O)N[C@@H](Cc1ccccc1)C(=O)N[C@@H](CC(C)C)C(=O)N[C@@H](CO)C(=O)NCC(=O)O (H-FLVMFLSG-OH)	–	–	–	–	–	–	–	–	–	–	–	–	–	–	–	–	–	–	Activity (Enterococcus faecalis [19]): inactive; Activity (Enterococcus faecalis [20]): inactive
CC1(C)S[C@@H]2[C@H](NC(=O)[C@H](N)c3ccccc3)C(=O)N2[C@H]1C(=O)O [AMPICILLIN]	–	–	–	–	4 µg/mL (≈ 11.4 µM)	–	4 µg/mL (≈ 11.4 µM)	4 µg/mL (≈ 11.4 µM)	4 µg/mL (≈ 11.4 µM)	–	4 µg/mL (≈ 11.4 µM)	4 µg/mL (≈ 11.4 µM)	4 µg/mL (≈ 11.4 µM)	4 µg/mL (≈ 11.4 µM)	4 µg/mL (≈ 11.4 µM)	–	–	4 µg/mL (≈ 11.4 µM)	–
CC(C)C[C@H](NC(=O)[C@@H](NC(=O)[C@@H](NC(=O)[C@@H](N)CC(C)C)C(C)C)[C@@H](C)O)C(=O)N[C@H](C(=O)N[C@@H](Cc1ccccc1)C(=O)N[C@H](C(=O)O)C(C)C)C(C)C (H-LVTLVFV-OH)	–	–	–	–	–	–	–	–	–	–	–	–	–	–	–	–	–	–	Activity (Enterococcus faecalis [19]): Active; Activity (Enterococcus faecalis [20]): inactive; Activity (Enterococcus faecalis [21]): Active; Activity (Enterococcus faecalis [22]): inactive
NC[C@H]1O[C@H](O[C@H]2[C@H](O)[C@@H](O[C@H]3O[C@H](CO)[C@@H](O)[C@H](N)[C@H]3O)[C@H](N)C[C@@H]2N)[C@H](O)[C@@H](O)[C@@H]1O [KANAMYCIN]	> 1020 µg/mL	> 1020 µg/mL	> 1020 µg/mL	> 1020 µg/mL	> 1020 µg/mL	> 1020 µg/mL	> 1020 µg/mL	> 1020 µg/mL	> 1020 µg/mL	> 1020 µg/mL	> 1020 µg/mL	> 1020 µg/mL	> 1020 µg/mL	> 1020 µg/mL	> 1020 µg/mL	> 1020 µg/mL	> 1020 µg/mL	> 1020 µg/mL	–

From ChEMBL document CHEMBL1629622, “Isolation of VanB-type Enterococcus faecalis strains from nosocomial infections: first report of the isolation and identification of the pheromone-responsive plasmids pMG2200, Encoding VanB-type vancomycin resistance and a Bac41-type bacteriocin, and pMG2201, encoding erythromycin resistance and …” (2009)
